Measurements from ChEMBL document CHEMBL4411297, “Discovery, synthesis and anti-atherosclerotic activities of a novel selective sphingomyelin synthase 2 inhibitor” (Eur J Med Chem, 2019).
Calls of active or inactive are those of the source. No cut-off for these calls is given here.

Columns and labels:
Mus musculus [1] = assay: Down regulation of sphingomyelin levels in C57BL/6J mouse plasma at 100 mg/kg/day, ig qd for 7 days measured on day 3 and 7; assay type: functional, organism-based
In short: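 C57BL/6J mice dosed by gavage at 100 mg/kg once daily for 7 days. Plasma SM sampled on days 0, 3 and 7. Plasma ALT and AST measured on day 7 by automated analyzer. Compared with vehicle, n = 10.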

Mus musculus [2] = assay: Anti-atherosclerotic activity in apoE knockout mouse fed with western-type diet assessed as reduction in monocyte count at 12.5 mg/kg/day, ig for 7 weeks by flow cytometric analysis relative to control; assay type: functional; design: scale not given: the % may be the effect or the level left
In short: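 ApoE KO mice started at 8 weeks old on Western-type diet for 6 weeks. Then dosed by gavage daily with vehicle, 12.5 or 40 mg/kg for 7 weeks with the diet continued, 10 mice per group. Blood single-cell suspensions stained with antibodies in PBS and analysed by flow cytometry. Mean ± SD, n = 5.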

[3] = Ratio of drug level in liver to plasma in C57BL/6J mouse at 100 mg/kg/day, ig qd for 7 days measured on day 7; assay type: ADME, organism-based; details: po
In short: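 C57BL/6J mice dosed intragastrically at 100 mg/kg once daily for 7 days; compound levels in liver and blood measured on day 7, n = 5.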

Mus musculus [4] = assay: Anti-atherosclerotic activity in apoE knockout mouse fed with western-type diet assessed as reduction in lesions in proximal aorta at 40 mg/kg/day, ig for 7 weeks by hematoxylin and eosin staining-based assay relative to control; assay type: functional; design: scale not given: the % may be the effect or the level left
In short: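 ApoE KO mice fed Western-type diet, then given 12.5 or 40 mg/kg/day by gavage in 30% PEG-400/10% DMSO/0.9% NaCl for 7 weeks. Aortic root: H&E-stained 4 µm sections, mean lesion area from 6 sections per animal. Whole aorta: en face Oil Red O staining, percentage of area stained. Compared with vehicle, n = 10.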

[5] = AUC (0 to infinity) in C57BL/6J mouse at 25 mg/kg/day, ig by HPLC-MS/MS analysis; assay type: ADME, organism-based; design: dose 25 mg/kg/day, time infinity, route intragastric; details: in vivo, po
In short: (§1)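 Male C57BL/6J mice, six to eight weeks old, about 20 g, fasted 12 h with free water. Given a single intragastric dose of 25, 50 or 100 mg/kg in 10% DMSO/30% PEG-100/0.9% NaCl. Blood taken retro-orbitally at 5 min to 8 h. Plasma protein-precipitated with methanol plus internal standard, then HPLC-MS/MS on a C18 column. Noncompartmental analysis, n = 6.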

[6] = Apparent oral clearance in C57BL/6J mouse at 50 mg/kg/day, ig by HPLC-MS/MS analysis; assay type: ADME, organism-based; details: in vivo; in short: as §1
[7] = Half life in C57BL/6J mouse at 100 mg/kg/day, ig by HPLC-MS/MS analysis; assay type: ADME, organism-based; details: in vivo, po; in short: as §1
[8] = target: T1, Phosphatidylcholine:ceramide cholinephosphotransferase 1 (Homo sapiens, UniProt Q86VZ5); assay: (§2) Inhibition of purified SMS1 (unknown origin) using C6-NBD-Ceramide and DMPC as substrates preincubated for 5 mins followed by substrate addition and measured after 30 mins by TLC or HPLC method
T1 sequence (Q86VZ5 whole entry): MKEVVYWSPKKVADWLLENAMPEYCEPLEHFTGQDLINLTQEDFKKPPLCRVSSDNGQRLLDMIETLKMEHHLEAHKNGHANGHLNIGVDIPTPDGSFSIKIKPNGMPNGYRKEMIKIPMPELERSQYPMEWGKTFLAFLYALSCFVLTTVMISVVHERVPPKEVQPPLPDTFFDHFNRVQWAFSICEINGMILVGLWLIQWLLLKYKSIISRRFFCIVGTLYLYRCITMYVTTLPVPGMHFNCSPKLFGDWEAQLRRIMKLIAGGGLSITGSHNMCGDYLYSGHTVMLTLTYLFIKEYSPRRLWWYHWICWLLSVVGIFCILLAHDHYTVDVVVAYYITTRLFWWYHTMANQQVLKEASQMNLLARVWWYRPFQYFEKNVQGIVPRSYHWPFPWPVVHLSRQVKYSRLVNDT
In short: (§3)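 Purified SMS1 or SMS2 in DDM detergent buffer; inhibitor in DMSO pre-incubated 5 min at room temperature, then C6-NBD-ceramide and DMPC added, 30 min at 37 °C; ethanol quench, TLC or HPLC read-out. Activity expressed as percent of no-inhibitor vehicle; IC50 from ten (SMS1) or eight (SMS2) concentrations, mean ± SD, n = 3.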

[9] = target: T2, Phosphatidylcholine:ceramide cholinephosphotransferase 1 (Homo sapiens) (UniProt Q86VZ5); assay: as §2; in short: as §3
T2 sequence (whole entry): T1 sequence (Q86VZ5 whole entry)

Mus musculus [10] = assay: Anti-atherosclerotic activity in apoE knockout mouse fed with western-type diet assessed as reduction in plasma SM level at 40 mg/kg/day, ig for 7 weeks relative to control; assay type: functional; design: scale not given: the % may be the effect or the level left
In short: (§4)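 ApoE KO mice on Western-type diet, dosed by gavage at 12.5 or 40 mg/kg/day for 7 weeks, n = 10. Blood collected at 20 weeks of age. Plasma SM measured by a previously reported method. ALT and AST read on an automated biochemical analyzer.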

[11] = target: T3, Phosphatidylcholine:ceramide cholinephosphotransferase 2 (Mus musculus) (UniProt Q9D4B1); assay: Inhibition of SMS2 in C57BL/6J mouse bone marrow derived macrophages assessed as increase in [3H]-cholesterol efflux after 17 hrs by liquid scintillation analysis
T3 sequence (whole entry): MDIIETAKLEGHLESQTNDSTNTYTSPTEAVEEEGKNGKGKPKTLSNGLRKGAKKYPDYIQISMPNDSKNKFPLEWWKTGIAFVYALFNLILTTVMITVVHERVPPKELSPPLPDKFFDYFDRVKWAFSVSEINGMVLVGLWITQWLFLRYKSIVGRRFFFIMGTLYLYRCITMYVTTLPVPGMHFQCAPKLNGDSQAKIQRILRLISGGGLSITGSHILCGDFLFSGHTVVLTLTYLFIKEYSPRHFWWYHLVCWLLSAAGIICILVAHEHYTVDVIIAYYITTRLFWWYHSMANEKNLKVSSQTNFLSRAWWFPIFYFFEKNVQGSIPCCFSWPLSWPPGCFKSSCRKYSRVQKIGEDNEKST
In short: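 Bone marrow macrophages treated with inhibitor at various concentrations for 17 h, labeled with [³H]-cholesterol on acetylated LDL, equilibrated 1 h in DMEM/0.2% BSA, then given 50 µg/ml HDL; medium taken at 8 h. Efflux = medium radioactivity as percent of medium plus cell-lysate total, by scintillation counting.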

[12] = Half life in C57BL/6J mouse at 25 mg/kg/day, ig by HPLC-MS/MS analysis; assay type: ADME, organism-based; details: in vivo, po; in short: as §1
[13] = MRT (0 to 8 hrs) in C57BL/6J mouse at 50 mg/kg/day, ig by HPLC-MS/MS analysis; assay type: ADME, organism-based; details: in vivo, po
In short: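 Male C57BL/6J mice (6–8 weeks, ~20 g), fasted 12 h, given a single intragastric dose of 25, 50 or 100 mg/kg in 10% DMSO/30% PEG/0.9% NaCl. Retro-orbital blood at 5 min to 8 h; plasma protein-precipitated with methanol plus internal standard, assayed by LC-MS/MS; noncompartmental analysis. Mean ± SD, n = 6.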

Mus musculus [14] = assay: Effect on plasma ALT level in apoE knockout mouse fed with western-type diet at 12.5 to 40 mg/kg/day, ig for 7 weeks; assay type: ADME, organism-based; details: in vivo, po, 1176 h; in short: as §4

**Q.** For `CCc1ccccc1COc1ccccc1C(=O)Nc1cccnc1`, which Activity (Mus musculus [1]) is on record?
**A.** Active

**Q.** What about the Activity (Mus musculus [2]) of the same molecule?
**A.** 51%

**Q.** What about the Kp at 168 h [3] of the same molecule?
**A.** 5

**Q.** And the Activity (Mus musculus [4])?
**A.** 50%

**Q.** And the AUC(0-inf) [5]?
**A.** 2360 ng·h/mL

**Q.** What about the CL/F [6] of the same molecule?
**A.** 180 mL/min

**Q.** What about the half-life [7] of the same molecule?
**A.** 2.51 h

**Q.** And the IC50 [8]?
**A.** 134 µM

**Q.** And the inhibition [9]?
**A.** Dose-dependent effect

**Q.** What about the Activity (Mus musculus [10]) of the same molecule?
**A.** 41%

**Q.** What about the inhibition [11] of the same molecule?
**A.** Dose-dependent effect

**Q.** And the half-life [12]?
**A.** 3.22 h

**Q.** And the MRT [13]?
**A.** 1.66 h

**Q.** And the Activity (Mus musculus [14])?
**A.** Non-Toxic
